Active and inactive are the calls of the source. No cut-off for these calls is given here.
Legend:
Homo sapiens [1] = organism: Homo sapiens; assay: Inhibition of LTB4-induced chemotaxis in human polymorphonuclear leukocytes at 0.01 to 10 nM incubated for 90 mins by Diff-Quick staining based densitometric analysis; type: functional, cell-based
Method in brief: (§1)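 Human peripheral blood PMNL from healthy NSAID-free donors were isolated by Percoll and hypotonic lysis. Migration toward 10 nM LTB4 in RPMI/0.1% BSA was run in a 48-well microchamber with 5 μm polycarbonate filters, 2×10^6 cells/mL. Test agents at 0.01–10 nM or EtOH were added to both compartments. After 90 min at 37°C, migrated cells were stained and read by densitometry. Sextuplicates, 3–4 donors, normalized to negative controls.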

Mus musculus = assay: Antiinflammatory activity in FVB mouse model of acute pulmonary inflammation assessed as reduction in number of infiltrating neutrophils in BAL fluid at 10 ng administered intratracheally with lipopolysaccharide measured at 24 hrs by FACS analysis; type: functional
Method in brief: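 Female FVB mice, 7–8 weeks old, acclimated at least 5 days. Intratracheal challenge with 50 μL LPS (250 μg/mL in PBS) containing 10 ng test agent or vehicle (EtOH, 2% final). Controls received PBS with 2% EtOH. BAL collected 24 h later (three 0.6 ml PBS washes). Neutrophils counted by FACS as CD45+ F4/80− Ly6G^hi CD11b^hi, absolute numbers from counting tubes; mean ± SEM, n=3.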

[2] = Drug level in human HepG2 cells treated with 13 uM Protectin-D1 assessed as compound formation incubated for 4 hrs by RP-HPLC/MS analysis; type: ADME, cell-based; conditions: hepg2, 4 h
Method in brief: (§2)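 HepG2 cells were kept in serum-free medium and incubated for 4 h with 13 μM NPD1 (final) or ethanol vehicle. Media were extracted and run on RP-HPLC with a linear ion trap ESI-MS, using full scans at m/z 100-1000. Peaks present only in NPD1 incubates were located from single-ion chromatograms. MS/MS spectra were collected and compared with those of synthetic standards.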

[3] = Drug metabolism in human HepG2 cells assessed as parent compound remaining level at 13 uM after 24 hrs by LC-MS/MS analysis relative to control; type: ADME, cell-based; conditions: read-out: Stability
Method in brief: (§3)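 Medium was spiked with d4-LTB4 internal standard, SPE-extracted, and quantified by RP-HPLC coupled to triple quadrupole SRM. Amounts are given as nmol per mg cell protein (Bradford) or as % of NPD1 at T0.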

[4] = Drug metabolism in human HepG2 cells assessed as 3Z,6R,7E,9E,11Z,13S,15Z)-6,13-Dihydroxyoctadeca-3,7,9,11,15-pentaenoic Acid formation at 13 uM up to 24 hrs by LC-MS/MS analysis; type: ADME, cell-based; conditions: hepg2, 24 h; method in brief: as §3
Homo sapiens [5] = organism: Homo sapiens; assay: Inhibition of LTB4-induced chemotaxis in human polymorphonuclear leukocytes incubated for 90 mins by Diff-Quick staining based densitometric analysis; type: functional, cell-based; method in brief: as §1
[6] = Drug metabolism in human HepG2 cells assessed as Tmax for 3Z,6R,7E,9E,11Z,13S,15Z)-6,13-Dihydroxyoctadeca-3,7,9,11,15-pentaenoic Acid formation at 0.52 uM by LC-MS/MS analysis; type: ADME, cell-based; conditions: hepg2, 0.52 µM; method in brief: as §3
[7] = Half life in human HepG2 cells at 0.52 uM by LC-MS/MS analysis; type: ADME, cell-based; method in brief: as §3
[8] = Drug metabolism in human HepG2 cells assessed as (5Z,8R,9E,11E,13Z,15S,17Z)-8,15-Dihydroxyicosa-5,9,11,13,17-pentaenoic Acid formation at 13 uM incubated for 4 hrs by tandem mass spectrometric analysis; type: ADME, cell-based; conditions: hepg2, 4 h; method in brief: as §2
[9] = Drug metabolism in human HepG2 cells assessed as hexanor-NPD1 formation at 13 uM incubated for 4 hrs by RP-HPLC/MS analysis; type: ADME, cell-based; conditions: hepg2, 4 h; method in brief: as §2
[10] = Drug metabolism in human HepG2 cells assessed as Tmax for 3Z,6R,7E,9E,11Z,13S,15Z)-6,13-Dihydroxyoctadeca-3,7,9,11,15-pentaenoic Acid formation at 2.6 uM by LC-MS/MS analysis; type: ADME, cell-based; conditions: hepg2, 2.6 µM; method in brief: as §3
[11] = Drug metabolism in human HepG2 cells assessed as 3Z,6R,7E,9E,11Z,13S,15Z)-6,13-Dihydroxyoctadeca-3,7,9,11,15-pentaenoic Acid formation at 13 uM after 24 hrs by LC-MS/MS analysis; type: ADME, cell-based; conditions: hepg2, 24 h; method in brief: as §3
[12] = Drug excretion in healthy human urine by LC-MS/MS analysis; type: ADME, tissue-based; conditions: in vivo
[13] = Drug metabolism in human HepG2 cells assessed as 3Z,6R,7E,9E,11Z,13S,15Z)-6,13-Dihydroxyoctadeca-3,7,9,11,15-pentaenoic Acid formation at 13 uM incubated for 4 hrs by RP-HPLC/MS analysis; type: ADME, cell-based; conditions: hepg2, 4 h; method in brief: as §2
[14] = Drug metabolism in human HepG2 cells assessed as 3Z,6R,7E,9E,11Z,13S,15Z)-6,13-Dihydroxyoctadeca-3,7,9,11,15-pentaenoic Acid formation at 13 uM incubated for 4 hrs by tandem mass spectrometric analysis; type: ADME, cell-based; conditions: hepg2, 4 h; method in brief: as §2
[15] = Drug metabolism in human HepG2 cells assessed as 22-OH-NPD1 formation at 13 uM incubated for 4 hrs by tandem mass spectrometric analysis; type: ADME, cell-based; conditions: hepg2, 4 h; method in brief: as §2
[16] = Drug metabolism in human HepG2 cells assessed as 3Z,6R,7E,9E,11Z,13S,15Z)-6,13-Dihydroxyoctadeca-3,7,9,11,15-pentaenoic Acid formation at 13 uM after 30 mins by LC-MS/MS analysis; type: ADME, cell-based; conditions: hepg2, 0.5 h; method in brief: as §3
[17] = Drug excretion in healthy human urine assessed as 3Z,6R,7E,9E,11Z,13S,15Z)-6,13-Dihydroxyoctadeca-3,7,9,11,15-pentaenoic Acid formation by LC-MS/MS analysis; type: ADME, tissue-based; conditions: in vivo
[18] = Drug metabolism in human HepG2 cells assessed as (5Z,8R,9E,11E,13Z,15S,17Z)-8,15-Dihydroxyicosa-5,9,11,13,17-pentaenoic Acid formation at 13 uM after 24 hrs by LC-MS/MS analysis; type: ADME, cell-based; conditions: hepg2, 24 h; method in brief: as §3
[19] = Drug metabolism in human HepG2 cells at 0.52 uM measured at 30 mins by LC-MS/MS analysis; type: ADME, cell-based; conditions: read-out: Drug metabolism; method in brief: as §3
[20] = Drug metabolism in human HepG2 cells assessed as (5Z,8R,9E,11E,13Z,15S,17Z)-8,15-Dihydroxyicosa-5,9,11,13,17-pentaenoic Acid formation at 13 uM incubated for 4 hrs by RP-HPLC/MS analysis; type: ADME, cell-based; conditions: hepg2, 4 h; method in brief: as §2
[21] = Drug metabolism in human HepG2 cells assessed as (5Z,8R,9E,11E,13Z,15S,17Z)-8,15-Dihydroxyicosa-5,9,11,13,17-pentaenoic Acid formation at 13 uM after 30 mins by LC-MS/MS analysis; type: ADME, cell-based; conditions: hepg2, 0.5 h; method in brief: as §3
[22] = Drug level in healthy human urine assessed as drug recovery at 50 ng measured up to 24 hrs at room temperature in presence of BHT by LC-MS/MS analysis; type: ADME, tissue-based; conditions: urine of healthy humans, read-out: Drug recovery
[23] = Drug metabolism in human HepG2 cells assessed as omega-hydroxylated dinor-NPD1 formation at 13 uM incubated for 4 hrs by RP-HPLC/MS analysis; type: ADME, cell-based; conditions: hepg2, 4 h; method in brief: as §2
[24] = Half life in human HepG2 cells at 2.6 uM by LC-MS/MS analysis; type: ADME, cell-based; method in brief: as §3
[25] = Drug excretion in healthy human urine assessed as (5Z,8R,9E,11E,13Z,15S,17Z)-8,15-Dihydroxyicosa-5,9,11,13,17-pentaenoic Acid formation by LC-MS/MS analysis; type: ADME, tissue-based; conditions: in vivo
[26] = Drug metabolism in human HepG2 cells assessed as 22-OH-NPD1 formation at 13 uM incubated for 4 hrs by RP-HPLC/MS analysis; type: ADME, cell-based; conditions: hepg2, 4 h; method in brief: as §2
[27] = Drug metabolism in human HepG2 cells assessed as (5Z,8R,9E,11E,13Z,15S,17Z)-8,15-Dihydroxyicosa-5,9,11,13,17-pentaenoic Acid formation at 13 uM up to 8 hrs by LC-MS/MS analysis; type: ADME, cell-based; conditions: hepg2, 8 h; method in brief: as §3
[28] = Drug metabolism in human HepG2 cells treated with 13 uM Protectin-D1 assessed as compound formation incubated for 4 hrs by tandem mass spectrometric analysis; type: ADME, cell-based; conditions: hepg2, 4 h; method in brief: as §2
[29] = Half life in human HepG2 cells at 13 uM by LC-MS/MS analysis; type: ADME, cell-based; method in brief: as §3
[30] = Stability in human HepG2 cells at 0.52 uM up to 4 hrs by LC-MS/MS analysis; type: ADME, cell-based; conditions: hepg2, 4 h
Method in brief: (§4)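 HepG2 cells in serum-free medium were incubated with 2.6 or 0.52 μM final NPD1 or LTE4. Medium was collected at 30 min, 1 h and 4 h, spiked with d4-LTB4 and d5-LTE4, SPE-extracted and quantified by LC-MS/MS SRM. Results are expressed as % of the amount measured at T0.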

[31] = Stability in human HepG2 cells at 2.6 uM up to 4 hrs by LC-MS/MS analysis; type: ADME, cell-based; conditions: hepg2, 4 h; method in brief: as §4

Question: Which inhibition (Homo sapiens [1]) does the source give for CC/C=C\C[C@H](O)\C=C/C=C/C=C/[C@H](O)C/C=C\CC(=O)O here?
Answer: Its inhibition is “Active”.

Question: And the “inhibition (INH)” value (Mus musculus)?
Answer: Its value is 20%.

Question: And the Drug uptake [2]?
Answer: The Drug uptake was “Active”.

Question: With CC/C=C\C[C@H](O)\C=C/C=C/C=C/[C@H](O)C/C=C\CCCC(=O)O as the compound, how does the inhibition (Homo sapiens [1]) read?
Answer: The inhibition was “inactive”.

Question: What about the remaining at 24 h, 13 µM [3] of the same compound?
Answer: The remaining at 24 h, 13 µM was < 0.1%.

Question: What about the Drug metabolism [4] of the same compound?
Answer: Its Drug metabolism is “Metabolite_Detected”.

Question: What about the Drug uptake [2] of the same compound?
Answer: Its Drug uptake is “Active”.

Question: With CC/C=C\C[C@H](O)\C=C/C=C/C=C/[C@H](O)C/C=C\C/C=C\CCC(=O)O as the compound, how does the inhibition (Homo sapiens [5]) read?
Answer: Its inhibition is “Dose-dependent effect”.

Question: What about the Tmax [6] of the same compound?
Answer: The Tmax was 4 h.

Question: And the half-life at 0.52 µM [7]?
Answer: The half-life at 0.52 µM was 0.5 h.

Question: What about the Drug metabolism [8] of the same compound?
Answer: Its Drug metabolism is “Metabolite_Detected”.

Question: What about the Drug metabolism [9] of the same compound?
Answer: Its Drug metabolism is “Metabolite_Detected”.

Question: And the Tmax [10]?
Answer: Its Tmax is 4 h.

Question: What about the Drug metabolism [11] of the same compound?
Answer: The Drug metabolism was “Metabolite_Detected”.

Question: And the remaining at 24 h, 13 µM [3]?
Answer: The remaining at 24 h, 13 µM was 0%.

Question: And the Drug excretion [12]?
Answer: The Drug excretion was “Metabolite_Notdetected”.

Question: And the Drug metabolism [13]?
Answer: The Drug metabolism was “Metabolite_Detected”.

Question: What about the Drug metabolism [14] of the same compound?
Answer: Its Drug metabolism is “Metabolite_Detected”.

Question: And the Drug metabolism [15]?
Answer: Its Drug metabolism is “Metabolite_Detected”.

Question: What about the Drug metabolism [16] of the same compound?
Answer: Its Drug metabolism is “Metabolite_Detected”.

Question: And the Drug excretion [17]?
Answer: Its Drug excretion is “Metabolite_Notdetected”.

Question: What about the Drug metabolism [18] of the same compound?
Answer: Its Drug metabolism is “Metabolite_Notdetected”.

Question: And the metabolised at 0.5 h, 0.52 µM [19]?
Answer: The metabolised at 0.5 h, 0.52 µM was > 50%.

Question: And the Drug metabolism [20]?
Answer: Its Drug metabolism is “Metabolite_Detected”.

Question: What about the Drug metabolism [21] of the same compound?
Answer: Its Drug metabolism is “Metabolite_Detected”.

Question: And the remaining at 24 h, 50 ng [22]?
Answer: The remaining at 24 h, 50 ng was 106%.

Question: And the Drug metabolism [23]?
Answer: Its Drug metabolism is “Metabolite_Detected”.

Question: What about the half-life at 2.6 µM [24] of the same compound?
Answer: The half-life at 2.6 µM was 1 h.

Question: What about the Drug excretion [25] of the same compound?
Answer: The Drug excretion was “Metabolite_Notdetected”.

Question: What about the Drug metabolism [26] of the same compound?
Answer: The Drug metabolism was “Metabolite_Detected”.

Question: What about the Drug metabolism [27] of the same compound?
Answer: The Drug metabolism was “Metabolite_Detected”.

Question: And the Drug uptake [28]?
Answer: Its Drug uptake is “Active”.

Question: And the half-life at 13 µM [29]?
Answer: The half-life at 13 µM was > 4 h.

Question: Which Drug excretion [12] does the source give for CCCCC/C=C\C\C=C/C=C/C=C/[C@@H](SC[C@H](N)C(=O)O)[C@@H](O)CCCC(=O)O [LEUKOTRIEN E4] here?
Answer: Its Drug excretion is “Metabolite_Detected”.

Question: And the Stability [30]?
Answer: Its Stability is “Stable”.

Question: What about the Stability [31] of the same compound?
Answer: Its Stability is “Stable”.

Question: For O=C(O)CC/C=C\C/C=C\C[C@@H](O)/C=C/C=C/C=C\[C@@H](O)C/C=C\CCO, which Drug uptake [2] is on record?
Answer: The Drug uptake was “Active”.

From ChEMBL document CHEMBL4414623, “Rapid Metabolization of Protectin D1 by β-Oxidation of Its Polar Head Chain” (J Med Chem, 2019)
